How the values were obtained:
[1] = test system: MCF7; assay: Compound was tested for its toxicity against human breast cancer cells(MCF-7); format: functional, cell-based
In short: (§1)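 MCF-7 and MCF-7/ADR cells were grown at 37 °C in 5% CO2 in phenol red-free RPMI 1640 with 10% FBS, 2 mM L-glutamine, 25 mM HEPES and penicillin/streptomycin. MCF-7/ADR medium also held 5 μM doxorubicin. Cells were exposed to drug for 3 h in RPMI 1640/10% FBS/1% DMSO, then stained by crystal violet. IC50 was given as nmolar equiv/L.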

[2] = test system: NCI/ADR-RES; assay: (§2) Compound was tested for its toxicity against doxorubicin resistant human breast cancer cells (MCF-7/ADR).; format: functional, cell-based; in short: as §1
[3] = test system: MCF7; assay: as §2; format: functional, cell-based; in short: as §1
[4] = Compound was evaluated for its half life at 37 degree Centigrade.
[5] = Compound was evaluated for its half life at 25 degree Centigrade

half-life [4] [min] | half-life [5] [min] | Structure (SMILES) | IC50 [1] [nM equiv l-1] | IC50 [2] [nM equiv l-1] | IC50 [3] [nM equiv l-1]
– | – | COc1cccc2c1C(=O)c1c(O)c3c(c(O)c1C2=O)C[C@@](O)(C(C)=O)C[C@@H]3O[C@H]1C[C@H](N)[C@H](O)[C@H](C)O1 [DAUNORUBICIN] | 60 | 2000 | –
– | – | COc1cccc2c1C(=O)c1c(O)c3c(c(O)c1C2=O)C[C@@](O)(C(=O)CO)C[C@@H]3O[C@H]1C[C@H](N)[C@H](O)[C@H](C)O1 [DOXORUBICIN] | 300 | 10000 | –
– | – | COc1cccc2c1C(=O)c1c(O)c3c(c(O)c1C2=O)C[C@@](O)(C(C)=O)C[C@@H]3OC1CC2C(OCN2CN2COC3C(C)OC(O[C@H]4C[C@](O)(C(C)=O)Cc5c(O)c6c(c(O)c54)C(=O)c4c(OC)cccc4C6=O)CC32)C(C)O1 (some centres undefined) [DAUNOFORM] | 8 | – | 10
15 | 35 | COc1cccc2c1C(=O)c1c(O)c3c(c(O)c1C2=O)C[C@@](O)(C(=O)CO)C[C@@H]3O[C@@H]1C[C@@H](N)[C@H](O)[C@@H](C)O1 | – | – | –
– | – | COc1cccc2c1C(=O)c1c(O)c3c(c(O)c1C2=O)C[C@@](O)(C(=O)CO)C[C@@H]3OC1CC2C(OCN2CN2COC3C(C)OC(O[C@H]4C[C@](O)(C(=O)CO)Cc5c(O)c6c(c(O)c54)C(=O)c4c(OC)cccc4C6=O)CC32)C(C)O1 (some centres undefined) [DOXOFORM] | 2 | 1 | –
– | – | COc1cccc2c1C(=O)c1c(O)c3c(c(O)c1C2=O)C[C@@](O)(C(=O)CO)C[C@@H]3O[C@H]1C[C@H]2C(OCN3CN2CO[C@H]2[C@@H](C)O[C@@H](O[C@H]4C[C@](O)(C(=O)CO)Cc5c(O)c6c(c(O)c54)C(=O)c4c(OC)cccc4C6=O)C[C@@H]23)[C@H](C)O1 (some centres undefined) [EPIDOXOFORM] | 65 | 70 | –
– | – | COc1cccc2c1C(=O)c1c(O)c3c(c(O)c1C2=O)C[C@@](O)(C(=O)CO)C[C@@H]3O[C@H]1C[C@H](N)[C@@H](O)[C@H](C)O1 [EPIRUBICIN] | 200 | > 10000 | –
